Laboratory results from ChEMBL document CHEMBL2062505, “Thermodynamic Investigation of Inhibitor Binding to 1-Deoxy-D-Xylulose-5-Phosphate Reductoisomerase” (ACS Med Chem Lett, 2012).

What was measured:
Escherichia coli [1] = assay: Binding affinity to Escherichia coli DXR by isothermal titration […] assay in presence of 2 mM NADPH and 150 mM NaCl at 279 K and pH 7.6 and Mg2+
In short: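 Isothermal titration calorimetry of inhibitor titrated into E. coli DXR at 279 K, pH 7.6, with 2 mM NADPH, 150 mM NaCl and Mg2+. Ka and ΔH come from fitted titration curves, with ΔG and ΔS derived from them. Kd is taken as the inverse of Ka.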

[2] = Inhibition of Escherichia coli DXR using DXP as substrate preincubated for 5 mins
[3] = Inhibition of Mycobacterium tuberculosis DXR using DXP as substrate preincubated for 5 mins
[4] = Inhibition of His6-tagged Plasmodium falciparum DXR expressed in Escherichia coli M15 using DXP as substrate preincubated for 5 mins
[5] = tested on: Mycobacterium tuberculosis; assay: Binding affinity to Mycobacterium tuberculosis DXR by isothermal titration […] assay in presence of 2 mM NADPH and 150 mM NaCl at 279 K and pH 7.6
Plasmodium falciparum = assay: Binding affinity to His6-tagged Plasmodium falciparum DXR expressed in Escherichia coli M15 by isothermal titration […] assay in presence of 2 mM NADPH and 150 mM NaCl at 279 K and pH 7.6
In short: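 PfDXR gene cloned into pQE30, expressed in E. coli M15, and purified as His6-tagged protein. ITC run at 279 K, pH 7.6, with 2 mM Mn2+ and 2 mM NADPH. Ka and ΔH come from curve fitting, with Kd as the inverse of Ka.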

Escherichia coli [6] = assay: Binding affinity to Escherichia coli DXR by isothermal titration […] assay in presence of 2 mM NADPH and 150 mM NaCl at 279 K and pH 8.5
In short: (§1)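 Isothermal titration calorimetry of inhibitor binding to E. coli DXR, run at 279 K with 2 mM NADPH and 150 mM NaCl. Titrations were done with Mg2+ or Mn2+ present, or with no divalent metal ion. Fitted curves gave ΔH and Ka, with ΔG and ΔS derived from them. Kd was taken as the inverse of Ka.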

Escherichia coli [7] = assay: Binding affinity to Escherichia coli DXR by isothermal titration […] assay in presence of 2 mM NADPH and 150 mM NaCl at 279 K and pH 7.6; in short: as §1
Escherichia coli [8] = assay: Binding affinity to Escherichia coli DXR by isothermal titration […] assay in presence of 2 mM NADPH and 150 mM NaCl at 279 K and pH 8.5 and Mg2+
In short: (§2)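 Heat of inhibitor binding to E. coli DXR (EcDXR) was measured by isothermal titration calorimetry and fitted to binding curves. The fit gave the association constant Ka (M–1) and ΔH, with ΔG and ΔS also reported. Kd was taken as the inverse of Ka. The divalent metal ion (Mg2+ or Mn2+) was included in the titration.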

Escherichia coli [9] = assay: Binding affinity to Escherichia coli DXR by isothermal titration […] assay in presence of 2 mM NADPH and 150 mM NaCl at 279 K and pH 7.6 and Mn2+; in short: as §2

Structure (SMILES) | Ka (Escherichia coli [1]) | Ki [2] [nM] | Ki [3] [nM] | Ki [4] [nM] | Ka [5] | Ka (Plasmodium falciparum) | Ka (Escherichia coli [6]) [×10⁵ /M] | Ka (Escherichia coli [7]) [×10⁵ /M] | Ka (Escherichia coli [8]) [×10⁶ /M] | Ka (Escherichia coli [9]) [×10⁶ /M]
O=CN(O)CCC(c1ccc(Cl)c(Cl)c1)P(=O)(O)O (centres undefined) | 3.03 ×10⁶ /M | 58 | 1200 | 15 | 2.08 ×10⁶ /M | 3.13 ×10⁶ /M | – | – | – | –
O=c1ccc(-c2ccccc2)cn1O [1-HYDROXY-5-PHENYLPYRIDIN-2(1H)-ONE] | 1.72 ×10⁵ /M | 700 | 21800 | 14600 | 3.42 ×10⁵ /M | 2.69 ×10⁵ /M | 2.55 | 2.87 | – | –
CC(=O)N(O)CCCP(=O)(O)O [FR-900098] | 7.14 ×10⁶ /M | 19 | 130 | 11 | 1.79 ×10⁶ /M | 1.28 ×10⁷ /M | – | – | – | –
O=CN(O)CCCP(=O)(O)O [FOSMIDOMYCIN] | 6.67 ×10⁶ /M | – | – | – | 3.45 ×10⁶ /M | 1.28 ×10⁷ /M | – | – | 5.6 | 7.35
O=P(O)(O)Cc1ccccn1 [PYRIDIN-2-YLMETHYLPHOSPHONIC ACID] | 4.93 ×10⁵ /M | 2300 | 1600 | 3300 | 6.29 ×10⁵ /M | 8.77 ×10⁵ /M | 4.89 | 4.31 | – | –
O=P(O)(O)Cc1ccc(-c2ccccc2)cn1 | 4.83 ×10⁵ /M | 420 | 3200 | 1100 | 4.44 ×10⁵ /M | 4.67 ×10⁵ /M | – | – | – | –
